Measured values reported in ChEMBL document CHEMBL1949601, “γ-Carbolines: a novel class of cannabinoid agonists with high aqueous solubility and restricted CNS penetration” (Bioorg Med Chem Lett, 2012).
Values after ≈ are worked out from the molar mass of the structure shown.

What was measured:
[1] = molecular target: Cannabinoid receptor 2 (Homo sapiens, UniProt P34972); assay: Binding affinity to human CB2 receptor
[2] = molecular target: Cannabinoid receptor 1 (Rattus norvegicus, UniProt P20272); assay: Agonist activity at CB1 receptor in rat brain tissue; format: functional, tissue-based
[3] = molecular target: Cannabinoid receptor 1 (Rattus norvegicus) (UniProt P20272); assay: Agonist activity at CB1 receptor in rat brain tissue relative to control; format: functional, tissue-based
[4] = Aqueous solubility of the compound at pH 7.4; format: physicochemical
[5] = molecular target: Angiotensin-converting enzyme (Homo sapiens) (UniProt P12821); assay: Activity of human ACE at 10 uM
[6] = molecular target: Prostaglandin G/H synthase 1 (Homo sapiens) (UniProt P23219); assay: Activity at human COX1 receptor at 10 uM
[7] = molecular target: MAO-A (Homo sapiens, UniProt P21397); assay: Activity at human MAO-A receptor at 10 uM; settings: read-out: Activity
[8] = molecular target: Mitogen-activated protein kinase 1 (Mus musculus) (UniProt P63085); assay: Activity at mouse ERK2 receptor at 10 uM
[9] = molecular target: Protein kinase C alpha type (Homo sapiens) (UniProt P17252); assay: Activity at human PKCalpha at 10 uM
[10] = molecular target: Beta-1 adrenergic receptor (Homo sapiens) (UniProt P08588); assay: Activity at human beta1 adrenergic receptor at 10 uM
[11] = molecular target: D(2) dopamine receptor (Homo sapiens) (UniProt P14416); assay: Activity at human dopamine2L receptor at 10 uM
[12] = species on record: Rattus norvegicus; assay: Activity at rat GABAa receptor at 10 uM
[13] = molecular target: Muscarinic acetylcholine receptor M3 (Homo sapiens) (UniProt P20309); assay: Activity at human M3 receptor at 10 uM
[14] = molecular target: 5-hydroxytryptamine receptor 2A (Homo sapiens) (UniProt P28223); assay: Activity at 5-HT2a receptor at 10 uM
[15] = Activity at L-Type Calcium channel at 10 uM
[16] = molecular target: Adenosine receptor A2a (Homo sapiens) (UniProt P29274); assay: Activity at human A2a receptor at 10 uM
[17] = molecular target: Bombesin receptor subtype-3 (Homo sapiens) (UniProt P32247); assay: Activity at human BRS3 at 10 uM
[18] = molecular target: C-C chemokine receptor type 2 (Homo sapiens) (UniProt P41597); assay: Activity at human CCR2b at 10 uM
[19] = molecular target: Corticotropin-releasing factor receptor 1 (Homo sapiens) (UniProt P34998); assay: Activity at human CRF1 receptor at 10 uM
[20] = molecular target: CX3C chemokine receptor 1 (Homo sapiens) (UniProt P49238); assay: Activity at human CX3CR1 receptor at 10 uM
[21] = molecular target: C-X-C chemokine receptor type 6 (Homo sapiens) (UniProt O00574); assay: Activity at human CXCR6 receptor at 10 uM
[22] = molecular target: fMet-Leu-Phe receptor (Homo sapiens) (UniProt P21462); assay: Activity at human FPR1 receptor at 10 uM
[23] = molecular target: Growth hormone secretagogue receptor type 1 (Homo sapiens) (UniProt Q92847); assay: Activity at human GHS receptor at 10 uM
[24] = molecular target: Melanin-concentrating hormone receptor 1 (Homo sapiens) (UniProt Q99705); assay: Activity at human MCH1 receptor at 10 uM
[25] = molecular target: Muscarinic acetylcholine receptor M4 (Homo sapiens) (UniProt P08173); assay: Activity at human M4 receptor at 10 uM
[26] = molecular target: Neuromedin-K receptor (Homo sapiens) (UniProt P29371); assay: Activity at human NK3 receptor at 10 uM
[27] = molecular target: Glucagon-like peptide 1 receptor (Homo sapiens) (UniProt P43220); assay: Activity at human GLP1 receptor at 10 uM
[28] = molecular target: Motilin receptor (Homo sapiens) (UniProt O43193); assay: Activity at human Mtl receptor at 10 uM
[29] = molecular target: Somatostatin receptor type 4 (Homo sapiens) (UniProt P31391); assay: Activity at human SST4 receptor at 10 uM
[30] = molecular target: Vasopressin V1b receptor (Homo sapiens) (UniProt P47901); assay: Activity at human V1B receptor at 10 uM
[31] = molecular target: Pyroglutamylated RF-amide peptide receptor (Rattus norvegicus) (UniProt P83858); assay: Activity at rat GPR103 receptor at 10 uM
[32] = molecular target: Prokineticin-2 (Rattus norvegicus) (UniProt Q8R413); assay: Activity at rat PK2 receptor at 10 uM
[33] = molecular target: N-formyl peptide receptor 2 (Homo sapiens) (UniProt P25090); assay: Activity at human FPRL1 receptor at 10 uM
[34] = molecular target: Urotensin-2 receptor (Mus musculus) (UniProt Q8VIH9); assay: Activity at mouse UT2 receptor at 10 uM
[35] = Apparent permeability across human Caco2 cells; format: ADME, cell-based; settings: Caco-2
[36] = Ratio of drug uptake in brain to plasma of mouse; format: ADME, cell-free; settings: read-out: BPR
Method in brief: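 Compound given sc or po; blood and brain sampled 30 or 60 min post-dose; total plasma and brain concentrations by protein precipitation (brain homogenised) and LC–MS/MS; brain values corrected for 2% blood contamination; brain/plasma ratio calculated.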

[37] = Fraction unbound in Sprague-Dawley rat plasma at 1 mg/kg, sc; format: ADME, organism-based; set-up: dose 1 mg/kg, route subcutaneous
[38] = Metabolic stability in rat liver microsomes; format: ADME, Microsome; settings: read-out: Stability
[39] = Clearance in iv dosed Sprague-Dawley rat; format: ADME, organism-based; settings: in vivo
[40] = Half life in iv dosed Sprague-Dawley rat; format: ADME, organism-based; settings: in vivo
[41] = test system: Rattus norvegicus; assay: Volume of distribution at steady state in po dosed Sprague-Dawley rat; format: ADME, organism-based; settings: in vivo
[42] = Oral bioavailability in Sprague-Dawley rat; format: ADME, organism-based; settings: in vivo
[43] = molecular target: Cytochrome P450 1A2 (Homo sapiens, UniProt P05177); assay: Inhibition of CYP1A2; format: ADME
[44] = molecular target: Cytochrome P450 2C9 (Homo sapiens, UniProt P11712); assay: Inhibition of CYP2C9; format: ADME
[45] = molecular target: Cytochrome P450 2C19 (Homo sapiens, UniProt P33261); assay: Inhibition of CYP2C19; format: ADME
[46] = molecular target: Cytochrome P450 2D6 (Homo sapiens, UniProt P10635); assay: Inhibition of CYP2D6; format: ADME
[47] = molecular target: Cytochrome P450 3A4 (Homo sapiens, UniProt P08684); assay: Inhibition of CYP3A4; format: ADME
[48] = Dissociation constant, pKa of the compound; format: physicochemical
[49] = molecular target: Cannabinoid receptor 1 (Mus musculus, UniProt P47746); assay: Agonist activity at CB1 receptor in field-stimulated mouse vas deferens; format: functional, tissue-based
Method in brief: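 Isolated mouse vas deferens under electrical field stimulation, used as an intact tissue assay of CB1 agonism at the native receptor.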

[50] = test system: Rattus norvegicus; assay: Antihyperalgesic activity in sc dosed Sprague-Dawley rat carrageenan pain model; format: functional, organism-based
Method in brief: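 Rats dosed subcutaneously at 0.35, 0.70 and 1.4 mg/kg in carrageenan inflammatory pain model; reversal of heat hyperalgesia measured. n = 7 per group; mean ± SEM; one-way ANOVA with Holm-Sidak test versus vehicle group.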

[51] = test system: Rattus norvegicus; assay: Toxicity in Sprague-Dawley rat carrageenan pain model assessed as hypoactivity at […], sc; format: organism-based; settings: in vivo

Sequence of 5-hydroxytryptamine receptor 2A (Homo sapiens) (P28223 whole entry): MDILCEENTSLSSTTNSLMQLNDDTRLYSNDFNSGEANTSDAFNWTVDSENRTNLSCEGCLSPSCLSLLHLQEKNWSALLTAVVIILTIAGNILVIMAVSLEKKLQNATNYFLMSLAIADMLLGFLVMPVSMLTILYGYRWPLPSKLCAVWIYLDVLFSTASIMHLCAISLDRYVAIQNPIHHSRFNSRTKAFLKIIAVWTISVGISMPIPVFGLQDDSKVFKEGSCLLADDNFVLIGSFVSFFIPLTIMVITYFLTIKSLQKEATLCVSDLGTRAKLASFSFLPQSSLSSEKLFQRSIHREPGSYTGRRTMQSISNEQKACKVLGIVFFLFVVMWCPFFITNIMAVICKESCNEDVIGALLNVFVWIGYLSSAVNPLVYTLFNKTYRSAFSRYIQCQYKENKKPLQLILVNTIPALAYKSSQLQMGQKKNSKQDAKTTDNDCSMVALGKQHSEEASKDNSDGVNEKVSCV
Sequence of Cannabinoid receptor 1 (Mus musculus, UniProt P47746) (P47746 whole entry): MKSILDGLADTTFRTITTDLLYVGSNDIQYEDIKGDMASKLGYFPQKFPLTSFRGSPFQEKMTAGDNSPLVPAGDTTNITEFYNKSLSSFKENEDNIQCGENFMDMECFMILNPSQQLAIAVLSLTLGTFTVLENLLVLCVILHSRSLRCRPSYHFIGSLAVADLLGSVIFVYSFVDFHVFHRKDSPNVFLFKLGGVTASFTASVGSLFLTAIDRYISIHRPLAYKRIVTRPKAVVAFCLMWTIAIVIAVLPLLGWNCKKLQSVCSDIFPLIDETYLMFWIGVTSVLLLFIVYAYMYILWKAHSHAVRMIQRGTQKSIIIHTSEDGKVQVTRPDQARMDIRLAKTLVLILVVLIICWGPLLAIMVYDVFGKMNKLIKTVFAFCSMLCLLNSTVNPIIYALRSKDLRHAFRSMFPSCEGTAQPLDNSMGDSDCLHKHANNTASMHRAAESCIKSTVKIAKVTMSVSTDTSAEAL
Sequence of Neuromedin-K receptor (Homo sapiens) (P29371 whole entry): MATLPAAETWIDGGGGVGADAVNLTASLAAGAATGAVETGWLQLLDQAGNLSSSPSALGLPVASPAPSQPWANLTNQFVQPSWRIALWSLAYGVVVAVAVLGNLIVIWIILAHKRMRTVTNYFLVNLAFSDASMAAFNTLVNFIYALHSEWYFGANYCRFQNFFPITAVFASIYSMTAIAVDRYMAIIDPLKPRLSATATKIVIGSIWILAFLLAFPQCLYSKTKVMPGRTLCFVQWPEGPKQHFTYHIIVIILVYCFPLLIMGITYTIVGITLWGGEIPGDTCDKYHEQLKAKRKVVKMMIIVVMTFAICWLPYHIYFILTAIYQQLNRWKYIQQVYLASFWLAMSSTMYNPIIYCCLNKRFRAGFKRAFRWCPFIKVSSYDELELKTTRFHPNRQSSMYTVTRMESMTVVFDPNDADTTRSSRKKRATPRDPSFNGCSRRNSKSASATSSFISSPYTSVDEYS
Sequence of D(2) dopamine receptor (Homo sapiens) (P14416 whole entry): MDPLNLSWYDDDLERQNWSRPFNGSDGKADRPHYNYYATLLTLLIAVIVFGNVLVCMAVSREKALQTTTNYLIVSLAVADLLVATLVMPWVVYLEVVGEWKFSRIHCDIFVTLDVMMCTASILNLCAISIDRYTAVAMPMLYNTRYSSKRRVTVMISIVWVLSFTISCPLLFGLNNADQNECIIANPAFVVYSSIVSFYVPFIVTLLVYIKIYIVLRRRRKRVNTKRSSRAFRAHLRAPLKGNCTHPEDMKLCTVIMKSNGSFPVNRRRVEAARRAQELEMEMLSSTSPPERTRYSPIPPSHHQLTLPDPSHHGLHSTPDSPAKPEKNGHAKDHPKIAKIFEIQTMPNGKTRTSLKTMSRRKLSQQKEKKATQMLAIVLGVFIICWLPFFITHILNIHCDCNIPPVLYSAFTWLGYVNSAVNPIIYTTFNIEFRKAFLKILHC
Sequence of Adenosine receptor A2a (Homo sapiens) (P29274 whole entry): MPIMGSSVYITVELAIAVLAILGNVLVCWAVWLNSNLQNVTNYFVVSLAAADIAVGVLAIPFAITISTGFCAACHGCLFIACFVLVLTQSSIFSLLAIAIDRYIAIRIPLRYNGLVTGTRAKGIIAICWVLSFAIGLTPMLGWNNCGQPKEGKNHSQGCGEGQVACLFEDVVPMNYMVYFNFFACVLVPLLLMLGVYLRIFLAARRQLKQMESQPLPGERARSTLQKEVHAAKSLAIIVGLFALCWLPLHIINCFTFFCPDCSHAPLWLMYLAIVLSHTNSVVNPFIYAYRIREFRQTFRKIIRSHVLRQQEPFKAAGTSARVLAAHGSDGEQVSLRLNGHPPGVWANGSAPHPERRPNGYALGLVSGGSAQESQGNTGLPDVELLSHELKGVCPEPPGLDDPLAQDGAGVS
Sequence of Cannabinoid receptor 2 (P34972 whole entry): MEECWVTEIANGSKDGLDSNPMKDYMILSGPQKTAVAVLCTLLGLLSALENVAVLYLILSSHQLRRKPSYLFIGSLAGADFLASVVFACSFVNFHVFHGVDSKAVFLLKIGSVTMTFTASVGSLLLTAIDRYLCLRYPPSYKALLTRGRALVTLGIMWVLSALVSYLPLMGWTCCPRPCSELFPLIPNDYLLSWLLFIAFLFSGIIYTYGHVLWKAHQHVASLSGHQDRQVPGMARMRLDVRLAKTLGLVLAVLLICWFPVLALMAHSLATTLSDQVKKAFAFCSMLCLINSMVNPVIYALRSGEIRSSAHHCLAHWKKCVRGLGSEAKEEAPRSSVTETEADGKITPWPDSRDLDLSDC
Sequence of Cytochrome P450 3A4 (P08684 whole entry): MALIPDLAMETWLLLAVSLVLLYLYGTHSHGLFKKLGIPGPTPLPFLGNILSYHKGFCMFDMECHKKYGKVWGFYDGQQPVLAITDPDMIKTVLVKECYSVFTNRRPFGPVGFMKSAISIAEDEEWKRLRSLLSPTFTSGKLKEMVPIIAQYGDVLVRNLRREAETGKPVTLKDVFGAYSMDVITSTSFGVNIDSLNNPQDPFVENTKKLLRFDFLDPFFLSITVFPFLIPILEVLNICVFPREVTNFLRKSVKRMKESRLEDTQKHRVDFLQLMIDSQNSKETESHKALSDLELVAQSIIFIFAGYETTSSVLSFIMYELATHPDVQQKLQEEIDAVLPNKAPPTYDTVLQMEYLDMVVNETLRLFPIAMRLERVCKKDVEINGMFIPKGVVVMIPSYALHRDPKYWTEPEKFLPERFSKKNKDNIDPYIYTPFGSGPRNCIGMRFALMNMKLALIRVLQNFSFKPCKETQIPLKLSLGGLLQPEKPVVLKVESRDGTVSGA
Sequence of Melanin-concentrating hormone receptor 1 (Homo sapiens) (Q99705 whole entry): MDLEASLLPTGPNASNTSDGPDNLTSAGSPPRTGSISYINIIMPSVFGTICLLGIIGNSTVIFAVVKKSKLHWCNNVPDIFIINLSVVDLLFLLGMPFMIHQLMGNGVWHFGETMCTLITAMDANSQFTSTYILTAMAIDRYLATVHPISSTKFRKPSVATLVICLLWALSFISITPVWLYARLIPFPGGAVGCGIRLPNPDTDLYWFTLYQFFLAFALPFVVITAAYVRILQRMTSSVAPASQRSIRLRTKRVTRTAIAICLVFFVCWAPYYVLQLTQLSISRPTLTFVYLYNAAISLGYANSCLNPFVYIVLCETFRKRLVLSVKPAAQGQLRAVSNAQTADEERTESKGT
Sequence of N-formyl peptide receptor 2 (Homo sapiens) (P25090 whole entry): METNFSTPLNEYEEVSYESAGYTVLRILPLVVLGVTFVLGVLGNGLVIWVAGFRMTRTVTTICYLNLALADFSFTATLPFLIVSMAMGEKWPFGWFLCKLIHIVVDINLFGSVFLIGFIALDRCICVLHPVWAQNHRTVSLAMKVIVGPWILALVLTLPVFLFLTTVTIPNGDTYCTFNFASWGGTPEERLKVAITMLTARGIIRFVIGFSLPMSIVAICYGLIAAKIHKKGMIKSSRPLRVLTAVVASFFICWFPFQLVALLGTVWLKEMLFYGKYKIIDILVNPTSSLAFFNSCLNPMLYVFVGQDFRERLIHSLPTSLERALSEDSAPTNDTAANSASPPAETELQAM
Sequence of fMet-Leu-Phe receptor (Homo sapiens) (P21462 whole entry): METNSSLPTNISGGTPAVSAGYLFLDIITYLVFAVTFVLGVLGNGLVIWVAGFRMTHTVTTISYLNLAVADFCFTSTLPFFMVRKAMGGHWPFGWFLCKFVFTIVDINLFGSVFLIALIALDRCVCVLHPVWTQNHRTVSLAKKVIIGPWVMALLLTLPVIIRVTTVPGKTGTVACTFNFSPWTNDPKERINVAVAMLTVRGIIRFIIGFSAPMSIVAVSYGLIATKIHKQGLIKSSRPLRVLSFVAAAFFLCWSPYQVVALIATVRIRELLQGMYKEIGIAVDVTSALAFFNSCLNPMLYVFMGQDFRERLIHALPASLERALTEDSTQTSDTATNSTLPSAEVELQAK
Sequence of Muscarinic acetylcholine receptor M3 (Homo sapiens) (P20309 whole entry, looked up): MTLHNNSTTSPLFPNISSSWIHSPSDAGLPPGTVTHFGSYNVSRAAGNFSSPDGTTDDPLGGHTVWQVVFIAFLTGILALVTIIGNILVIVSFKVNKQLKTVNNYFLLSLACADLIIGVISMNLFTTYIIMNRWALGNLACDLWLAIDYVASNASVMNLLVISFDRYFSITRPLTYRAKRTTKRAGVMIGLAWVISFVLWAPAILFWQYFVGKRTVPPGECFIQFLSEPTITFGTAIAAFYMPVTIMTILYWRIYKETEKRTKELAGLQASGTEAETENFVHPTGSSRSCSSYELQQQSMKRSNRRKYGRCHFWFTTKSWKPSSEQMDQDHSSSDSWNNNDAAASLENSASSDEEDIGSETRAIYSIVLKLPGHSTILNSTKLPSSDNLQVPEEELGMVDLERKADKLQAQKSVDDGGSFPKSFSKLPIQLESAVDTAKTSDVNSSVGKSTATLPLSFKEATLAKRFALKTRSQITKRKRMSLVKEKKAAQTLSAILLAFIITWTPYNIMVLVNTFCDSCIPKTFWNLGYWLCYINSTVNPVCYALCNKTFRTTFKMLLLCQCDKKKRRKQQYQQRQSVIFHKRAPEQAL
Sequence of Prokineticin-2 (Rattus norvegicus) (Q8R413 whole entry): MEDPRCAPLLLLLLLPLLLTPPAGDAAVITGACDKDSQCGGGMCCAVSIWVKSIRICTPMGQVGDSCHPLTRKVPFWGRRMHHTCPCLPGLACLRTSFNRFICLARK

CCS(=O)(=O)n1c2c(c3cc(C(=O)N4CCC(C)CC4)ccc31)CN(C1CCOCC1)CC2
Ki [1]: 9 nM | EC50 [2]: 85 nM | Emax [3]: 156% | solubility [4]: 480 µg/mL (≈ 1010 µM) | Activity [5]: < 50% | Activity [6]: < 50% | activity at 10 µM [7]: < 50% | Activity [8]: < 50% | Activity [9]: < 50% | Activity [10]: < 50% | Activity [11]: < 50% | Activity [12]: < 50% | Activity [13]: < 50% | Activity [14]: < 50% | Activity [15]: < 50% | Activity [16]: < 50% | Activity [17]: < 50% | Activity [18]: < 50% | Activity [19]: < 50% | Activity [20]: < 50% | Activity [21]: < 50% | Activity [22]: < 50% | Activity [23]: < 50% | Activity [24]: < 50% | Activity [25]: < 50% | Activity [26]: < 50% | Activity [27]: < 50% | Activity [28]: < 50% | Activity [29]: < 50% | Activity [30]: < 50% | Activity [31]: < 50% | Activity [32]: < 50% | Activity [33]: < 50% | Activity [34]: < 50% | Papp [35]: 13 ×10⁻⁶ cm/s | Kp [36]: 0.05 | fraction unbound [37]: 0.13 | microsomal CLint [38]: 202 µL/min/mg | clearance [39]: 28 mL/min/kg | half-life [40]: 37.8 min | Vdss [41]: 1.2 L/kg | bioavailability [42]: 16% | IC50 [43]: > 20 µM | IC50 [44]: > 20 µM | IC50 [45]: > 20 µM | IC50 [46]: > 20 µM | IC50 [47]: > 20 µM | pKa [48]: 6.9 | IC50 [49]: 1.9 nM | Activity [50]: Dose-dependent effect | Activity [51]: Toxic
